Reference: ChEMBL document CHEMBL1133176, “3-Aryl-[1,2,4]triazino[4,3-a]benzimidazol-4(10H)-ones: tricyclic heteroaromatic derivatives as a new class of benzodiazepine receptor ligands” (J Med Chem, 2000)
Activity calls are given as the source filed them. The rule behind the calls is not given here.

Columns and labels:
[1] = target: T1, GABA-A receptor; anion channel (Bos taurus) (UniProt P10063+P08220+P20237+P08219+P10064+P22300); test: Inhibition of […] [3H]- Ro.15-1788 binding to benzodiazepine receptors in bovine brain membrane.; format: cell membranes
[2] = target: T1, GABA-A receptor; anion channel (Bos taurus); test: (§1) Inhibition of [35S]-TBPS binding to GABA-A central Benzodiazepine Receptor of bovine cerebral cortex membranes; format: tissue-based; design: concentration or dose not given beside the values; settings: concentration not given here
Outline: (§2)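 [35S]TBPS binding run in the presence of GABA with compounds at 0.5 μM, on bovine brain membranes washed in Tris-citrate pH 7.4. […] Mean ± SE of three separate experiments.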

[3] = target: GABA-A receptor; anion channel; test: Displacement of [3H]- Ro.15-1788 from GABA-A central Benzodiazepine receptor (BzR) of Bovine cerebral cortex membrane; format: tissue-based, Bos taurus
[4] = target: T1, GABA-A receptor; anion channel (Bos taurus); test: Relative binding to GABA-A receptor in the presence and absence of GABA (GABA shift), Ki(-GABA)/Ki(+GABA); format: protein-complex assay
Outline: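 Bovine brain membranes, frozen-thawed and washed in 50 mM Tris-citrate pH 7.4, used for displacement of radiolabeled antagonist [3H]Ro 15-1788. Ki reported as mean ± SEM of three determinations. GABA ratio taken as Ki without GABA divided by Ki with GABA.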

Mus musculus [5] = test: Antagonism of Diazepam (2.5 mg/kg, ip) anticonvulsant effect in mice treated with PTZ (80 mg/kg, sc), No effect to 250 mg/kg dose; format: functional, organism-based; design: dose 250 mg/kg
Outline: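 Mice received diazepam 2.5 mg/kg ip plus convulsant PTZ 80 mg/kg sc. The dose of test compound that antagonizes the anticonvulsant effect of diazepam was determined, with a highest dose of 250 mg/kg. Values are means of at least three determinations.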

[6] = target: T1, GABA-A receptor; anion channel (Bos taurus); test: as §1; format: tissue-based; settings: concentration not given here; outline: as §2
Mus musculus [7] = test: Dose required to antagonise the convulsant action of PTZ (80 mg/kg, sc) in 50% mice; No effect at a highest dose of 250 mg/kg; format: functional, organism-based; design: dose 250 mg/kg
Mus musculus [8] = test: Proconvulsant action measured as the dose required to induce convulsions in 50% of mice that had been previously given a subconvulsant dose of PTZ (40 mg/kg, sc); No effect at a highest dose of 250 mg/kg; format: functional, organism-based; design: dose 250 mg/kg
Outline: (§3)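 Mice pretreated with a subconvulsant PTZ dose of 40 mg/kg sc. The dose inducing convulsions in 50% of animals was determined, with compounds tested up to 250 mg/kg. Values are means of at least three determinations, with ≤20% variation between experiments.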

Mus musculus [9] = test: Dose required by the compound in vivo to antagonise the convulsant action of PTZ (80 mg/kg, sc) in 50 % mice; format: functional
Outline: (§4)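 Mice; anticonvulsant value is the dose protecting 50% of animals from convulsions caused by PTZ 80 mg/kg sc; diazepam antagonism measured as dose reversing the anticonvulsant effect of diazepam 2.5 mg/kg ip in mice given PTZ 80 mg/kg sc. Top test dose 250 mg/kg; means of at least three determinations (≤20% between-experiment difference).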

Mus musculus [10] = test: Antagonism of Diazepam (2.5 mg/kg, ip) anticonvulsant effect in mice treated with PTZ (80 mg/kg, sc); format: functional; outline: as §4
Mus musculus [11] = test: Proconvulsant action measured as the dose required to induce convulsions in 50% of mice that had been previously given a subconvulsant dose of PTZ (40 mg/kg, sc); No effect at a highest dose of 100 mg/kg; format: functional, organism-based; design: dose 100 mg/kg
Mus musculus [12] = test: Dose required to antagonise the convulsant action of PTZ (80 mg/kg, sc) in 50% mice; No effect at a highest dose of 100 mg/kg; format: functional, organism-based; design: dose 100 mg/kg
Mus musculus [13] = test: Proconvulsant action measured as the dose required to induce convulsions in 50% of mice that had been previously given a subconvulsant dose of PTZ (40 mg/kg, sc); No effect at a hieghst dose of 250 mg/kg; format: functional, organism-based; design: dose 250 mg/kg; outline: as §3
Mus musculus [14] = test: Proconvulsant action measured as the dose required to induce convulsions in 50% of mice that had been previously given a subconvulsant dose of PTZ (40 mg/kg, sc); format: functional
Outline: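 Proconvulsant test in mice pretreated with subconvulsant PTZ 40 mg/kg sc; value is the dose inducing convulsions in 50% of animals. Highest test dose 250 mg/kg; means of at least three determinations, ≤20% difference between experiments.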

Mus musculus [15] = test: Dose required to antagonise the convulsant action of PTZ (80 mg/kg, sc) in 50% mice; No effect at a highest dose of 30 mg/kg; format: functional, organism-based; design: dose 30 mg/kg

Cn1c2ccccc2n2c(=O)c(-c3ccc(Cl)cc3)nnc12
inhibition [1]: 30%

Oc1ccc(-c2nnc3nc4ccccc4n3c2O)cc1
inhibition [2]: 15%
Ki [3]: 74 nM
GABA ratio [4]: 0.87
inhibition [1]: 99%

Oc1c(-c2cccs2)nnc2nc3ccccc3n12
NE (Mus musculus [5]): inactive
Ki [3]: 13 nM
GABA ratio [4]: 0.97
inhibition [6]: 28%
NE (Mus musculus [7]): inactive
NE (Mus musculus [8]): inactive
inhibition [1]: 99%

CN1C(=O)CN=C(c2ccccc2)c2cc(Cl)ccc21 [DIAZEPAM]
ED50 (Mus musculus [9]): 0.4 mg/kg

CCOC(=O)c1ncn2c1CN(C)C(=O)c1cc(F)ccc1-2 [FLUMAZENIL]
inhibition [2]: 15%
Ki [3]: 0.09 nM
Diazepam antagonism (Mus musculus [10]): 0.3
GABA ratio [4]: 0.9
NE (Mus musculus [11]): inactive
NE (Mus musculus [12]): inactive

Cc1ccc(-c2nnc3nc4ccccc4n3c2O)cc1
inhibition [1]: 56%

Cn1c2ccccc2n2c(=O)c(-c3cccs3)nnc12
inhibition [1]: 63%

O=C1CN=C(c2ccccc2Cl)c2cc([N+](=O)[O-])ccc2N1
inhibition [2]: 100%

Oc1ccc(-c2nnc3nc4ccccc4n3c2O)cc1O
Ki [3]: 170 nM
GABA ratio [4]: 1.2
inhibition [1]: 99%

COc1ccc(-c2nnc3n(C)c4ccccc4n3c2=O)cc1
inhibition [1]: 53%

Cc1ccc(-c2nnc3nc4ccccc4n3c2O)s1
Ki [3]: 115 nM
GABA ratio [4]: 0.96
inhibition [1]: 83%

COc1ccc(-c2nnc3nc4ccccc4n3c2O)cc1
NE (Mus musculus [5]): inactive
inhibition [2]: 5%
Ki [3]: 44 nM
GABA ratio [4]: 1.25
NE (Mus musculus [13]): inactive
NE (Mus musculus [7]): inactive
inhibition [1]: 89%

Cn1c2ccccc2n2c(=O)c(-c3ccccc3)nnc12
ED50 (Mus musculus [9]): 60 mg/kg
NE (Mus musculus [5]): inactive
inhibition [2]: 66%
Ki [3]: 860 nM
GABA ratio [4]: 1.7
NE (Mus musculus [8]): inactive
inhibition [1]: 92%

Oc1c(-c2ccco2)nnc2nc3ccccc3n12
inhibition [2]: 25%
Ki [3]: 56 nM
GABA ratio [4]: 0.98
inhibition [1]: 93%

COC(=O)c1cc2c(cn1)[nH]c1ccccc12 [BETA-CCM]
Diazepam antagonism (Mus musculus [10]): 0.02
Proconvulsant action (Mus musculus [14]): 19.4
NE (Mus musculus [15]): inactive

Cc1nnc2nc3ccccc3n2c1O
inhibition [1]: 26%

Oc1cnnc2nc3ccccc3n12
inhibition [1]: 11%

COc1ccc(-c2nnc3nc4ccccc4n3c2O)cc1OC
inhibition [1]: 17%

Cn1c2ccccc2n2c(=O)c(-c3ccco3)nnc12
inhibition [1]: 68%

Oc1c(-c2ccsc2)nnc2nc3ccccc3n12
Ki [3]: 107 nM
GABA ratio [4]: 1.2
inhibition [1]: 85%

Oc1c(-c2ccccc2)nnc2nc3ccccc3n12
NE (Mus musculus [5]): inactive
inhibition [2]: 35%
Ki [3]: 53 nM
GABA ratio [4]: 1.2
NE (Mus musculus [7]): inactive
NE (Mus musculus [8]): inactive
inhibition [1]: 97%

Oc1c(-c2ccc(Cl)cc2)nnc2nc3ccccc3n12
inhibition [1]: 34%
